Here are results for five molecules from ChEMBL document CHEMBL1154645, “Aza-peptidyl Michael acceptor and epoxide inhibitors--potent and selective inhibitors of Schistosoma mansoni and Ixodes ricinus legumains (asparaginyl endopeptidases)” (J Med Chem, 2009).

A short description of experiment [1]: Inhibition of Schistosoma mansoni asparaginyl endopeptidase. In outline:
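Recombinant S. mansoni legumain zymogen expressed in Pichia pastoris and activated before use. Assay buffer was 0.1 M citrate-phosphate with 4 mM DTT at pH 6.8, with under 1% DMSO. The substrate was Cbz-Ala-Ala-[…]-AMC at a final 10 μM, and activity was read as AMC release.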

Experiment [2] addresses T1, Legumain-like protease (Ixodes ricinus, UniProt Q6PRC7).
T1 sequence (Q6PRC7 whole entry): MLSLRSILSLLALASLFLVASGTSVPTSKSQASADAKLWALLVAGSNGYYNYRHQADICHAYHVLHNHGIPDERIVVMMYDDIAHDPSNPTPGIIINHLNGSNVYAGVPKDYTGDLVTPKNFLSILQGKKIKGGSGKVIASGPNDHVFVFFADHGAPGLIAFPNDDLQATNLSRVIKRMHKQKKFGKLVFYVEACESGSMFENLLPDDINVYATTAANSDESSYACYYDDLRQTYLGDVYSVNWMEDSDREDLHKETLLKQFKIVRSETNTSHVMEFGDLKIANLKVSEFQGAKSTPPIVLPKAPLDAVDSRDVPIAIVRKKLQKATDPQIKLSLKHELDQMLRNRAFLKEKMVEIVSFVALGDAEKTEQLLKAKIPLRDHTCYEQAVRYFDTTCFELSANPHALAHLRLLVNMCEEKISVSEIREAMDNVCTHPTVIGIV
Put plainly: Inhibition of Ixodes ricinus asparaginyl endopeptidases. In outline: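 Recombinant I. ricinus legumain zymogen expressed in Pichia pastoris, then activated. Substrate: Cbz-Ala-Ala-[…]-AMC at 10 μM final, with fluorogenic AMC release as the read-out.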

As usually defined, the IC50 is the concentration that gives 50% inhibition. Consider `C[C@H](NC(=O)N1CCOCC1)C(=O)NN(CC(N)=O)C(=O)/C=C/C(=O)NCc1ccco1`, for which the IC50 result in experiment [1] and in experiment [2] was “Not Active” each time.

In the case of `C[C@H](NC(=O)N1CCOCC1)C(=O)NN(CC(N)=O)C(=O)/C=C/C(=O)NC1CC1`, the IC50 result in experiment [1] and in experiment [2] was “Not Active” in each case.

As for `C[C@H](NC(=O)[C@@H](C)NC(=O)N1CCNCC1)C(=O)NN(CC(N)=O)C(=O)/C=C/C(=O)N(C)Cc1cccc2ccccc12`, the IC50 is 40 nM in experiment [1] (read-out: IC50) and 3.8 nM in experiment [2] (read-out: IC50).

Turning to `C[C@H](NC(=O)[C@H](C)NC(=O)N1CCCCC1)C(=O)NN(CC(N)=O)C(=O)/C=C/C(=O)N(Cc1cccc2ccccc12)Cc1cccc2ccccc12` (relative stereo), the IC50 in experiment [1] (read-out: IC50) is 57 nM; in experiment [2] (read-out: IC50), 8 nM.

With `C[C@H](NC(=O)N1CCOCC1)C(=O)NN(CC(N)=O)C(=O)Nc1cccc2ccccc12`, the IC50 entry in experiment [1] and in experiment [2] was “Not Active” in each case.
